Screening data from PubChem BioAssay.
Compounds with a hit are over-represented: about 6.4% of the library has one in this group of screens.
EphB4 antag: EphB4-ephrin-B2 interaction antagonism | P54760 | EphB4 LBD / TNYL-RAW-Alexa532 peptide, fluorescence polarization | inhibition, % at 7 µM | 97,000 compounds, 0.15% hits | AID 720;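 active = inhibition above the screen-wide mean inhibition plus 3 SD, cut at about 15% in these data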
PostGolgi ctrl: inhibits growth of the yeast control strain | 98,000 compounds, 5% hits | efflux-deficient yeast background strain, growth absorbance A615, 16 h | inhibition, % at 10 µM
Plk1 PBD FP: blocks phosphopeptide binding to human Plk1 polo box domain. Plk1 PBD phosphopeptide binding, fluorescence polarization. 97,000 compounds, 0.13% hits. P53350. inhibition, %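 (tested at about 20 µM)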; in the data active = inhibition above about 34%, passing the limit was not always enough
Target sequence (P53350 whole entry, looked up, the tested form may be a part): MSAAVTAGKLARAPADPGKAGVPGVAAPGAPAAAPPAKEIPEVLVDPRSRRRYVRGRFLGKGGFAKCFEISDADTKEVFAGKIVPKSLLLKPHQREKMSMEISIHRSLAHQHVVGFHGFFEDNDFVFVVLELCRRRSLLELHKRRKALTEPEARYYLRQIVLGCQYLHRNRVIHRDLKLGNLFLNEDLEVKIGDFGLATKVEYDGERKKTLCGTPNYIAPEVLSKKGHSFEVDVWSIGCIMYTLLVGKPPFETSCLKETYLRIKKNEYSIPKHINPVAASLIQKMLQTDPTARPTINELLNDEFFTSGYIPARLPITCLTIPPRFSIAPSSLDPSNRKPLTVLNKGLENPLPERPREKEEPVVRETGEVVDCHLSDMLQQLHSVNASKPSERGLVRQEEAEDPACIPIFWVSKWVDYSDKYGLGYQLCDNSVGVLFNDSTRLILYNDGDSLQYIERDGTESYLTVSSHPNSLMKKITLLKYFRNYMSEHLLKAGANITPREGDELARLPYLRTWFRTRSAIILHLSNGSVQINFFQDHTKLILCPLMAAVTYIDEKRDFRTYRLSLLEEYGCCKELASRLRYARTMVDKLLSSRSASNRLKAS
HIV Rev-RRE inh: inhibitors of HIV-1 Rev-RRE RNA interaction. 97,000 compounds, 0.79% hits. Rev peptide-RRE RNA binding, FRET. inhibition, % at 8 µM;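 active = inhibition above the screen-wide mean plus 3 SD, cut at about 35% in these data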
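Test system – labelled RRE RNA duplex and labelled Rev peptide · Reagent – labelled Rev peptide · Doses – one concentration, 8 µM nominal · Incubation – 5 + 15 min at 25 °C · Signal – FRET fluorescence readout · Read-out basis – % inhibition of FRET ratio versus controls · Control set – DMSO wells as 0% and neomycin B wells as 100% inhibition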
PostGolgi yeast: growth inhibition of a yeast mutant, post-Golgi transport screen; post-Golgi transport phenotypic cell assay; inhibition, % at 10 µM; 98,000 compounds, 0.9% hits; AID 739;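 also: yeast cells grown in 1536-well plates; yeast grown about 18 h at 30C before absorbance read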
PLK1 kinase inh: inhibitors of human PLK1 kinase; P53350; recombinant PLK1 kinase, TR-FRET peptide phosphorylation; inhibition, % at 10 µM; 97,000 compounds, 0.53% hits;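 active = inhibition of 50% or more in the single-concentration screen; inactive = inhibition below 50%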
Hits are given with their value; – = inactive; · = not tested or not shown; [ ] = remark or other dose. Rule as the data show it, unless noted: active = inhibition above about 30%; inactive = the rest.

SMILES | EphB4 antag | PostGolgi ctrl | Plk1 PBD FP | HIV Rev-RRE inh | PostGolgi yeast | PLK1 kinase inh
O=c1ccc(Cc2ccccn2)n[nH]1 | – | – | – | – | – | –
CNc1ccc(Br)cc(C(=O)/C=C/c2ccc3c(c2)OCO3)c1=O | – | – | – | 48 | – | –
O=c1ccn(-c2cccc(C(F)(F)F)c2)nc1-c1ccn(-c2cccc(Cl)c2)n1 | – | 49.7 | – | – | – | –
Cc1ccc(CSc2nc3c(c(=O)[nH]c(=O)n3C)n2CCC(C)C)cc1 | – | 40.7 | – | – | – | –
CC(C)C(c1nnnn1CCc1ccccc1)N1CCOCC1 (centres undefined) | – | – | – | – | – | –
COc1ccc(NC(=S)NC(NC(=O)c2ccccc2Cl)C(Cl)(Cl)Cl)c([N+](=O)[O-])c1 (centres undefined) | – | – | – | – | – | –
O=c1c(Cl)nc2cc(Cl)ccc2n1CCNc1ncc(C(F)(F)F)cc1Cl | – | 98.8 | – | – | 75.8 | –
O=S(=O)(Nc1ccc2c(c1)oc1ccccc12)N1CCCC1 | – | 47 | – | – | – | –
CN1/C(=C/C2CC(=O)N(c3ccc([N+](=O)[O-])cc3)C2=O)C(C)(C)c2ccccc21 (centres undefined) | – | – | – | – | – | –
COc1cc(/C=N/NC(N)=S)ccc1OC(=O)c1ccc(C)cc1 | – | 52.5 | – | – | – | –
Cn1c(SCC(=O)NCc2ccc3c(c2)OCO3)nc2scc(-c3cccs3)c2c1=O | – | – | – | – | – | –
O=C(Nc1nc(-c2ccccc2)cs1)C1CCCN(S(=O)(=O)c2ccccc2)C1 (centres undefined) | – | – | – | – | – | –
COc1ccc(-c2nc(-c3cccc(C)c3)nc(N3CCN(C)CC3)c2C#N)cc1 | – | – | – | – | – | –
Cc1cc(C(F)F)n2nc(C(=O)Nc3cccnc3Cl)nc2n1 | – | – | – | – | – | –
Cc1cc2n(n1)C(c1cn(-c3ccccc3)nc1C)Nc1ccccc1-2 (centres undefined) | – | – | – | – | – | –
O=c1oc(-c2ccccc2)nc2c1C1(CCCCC1)Cc1ccccc1-2 | – | – | – | – | – | –
CCOC(=O)c1c(C)nc2c(c(SC)nn2-c2ccccc2)c1N | – | – | – | – | – | –
CCCCNC(=O)c1cc2n(n1)C(C(F)(F)F)CC(c1ccccc1)N2 (centres undefined) | – | 34.9 | – | – | – | –
CC(C)CC(c1nnnn1CCc1ccccc1)N1CCN(C(=O)c2ccco2)CC1 (centres undefined) | – | 30.4 | – | – | – | –
COc1ccc(/C(O)=C/c2nc3ccccc3n(-c3ccccc3)c2=O)cc1 | – | – | – | 78.0 | – | –
O=C(NCCC1=CCCCC1)C1CCCN(c2nc3ccccc3o2)C1 (centres undefined) | – | – | – | – | – | –
Cc1ccc(-c2nc3ccccc3[nH]2)cc1NC(=S)NC(=O)c1ccccc1Br | – | 37 | – | – | – | –
CC(=O)c1ccc(N(C(=O)Cc2c[nH]c3ccccc23)C(C(=O)NC2CCCCC2)c2cccs2)cc1 (centres undefined) | – | – | – | – | – | –
CCC(C)NC(=O)COc1ccc(S(=O)(=O)N2CCOCC2)cc1 (centres undefined) | – | – | – | – | – | –
C=C(C)C1CC=C(CN2CC(C)OC(C)C2)CC1 (centres undefined) | – | – | – | – | 95 | –
SMILES | EphB4 antag | PostGolgi ctrl | Plk1 PBD FP | HIV Rev-RRE inh | PostGolgi yeast | PLK1 kinase inh
CCc1ccc2[nH]c(O)c(N=Nc3nc(-c4ccccc4)cs3)c2c1 | – | – | – | – | – | –
COc1ccc2c(c1)CCc1c(C(=O)N3CCOCC3)noc1-2 | – | – | – | – | – | –
O=C(NCc1ccccn1)c1cn(Cc2ccccc2)nn1 | – | – | – | – | – | –
Cc1ccc(C(=O)NCCSc2ccc(Cl)cc2)cc1S(=O)(=O)Nc1ccccc1 | – | – | – | – | – | –
CN(c1ccc(Cl)cc1)c1cc(=O)n(C)c2ccccc12 | 120[fluorescence artefact?] | 64 | – | – | – | –
CCC(C)(C)NC(=O)C(c1ccco1)N(C(=O)c1csnn1)c1cccc(F)c1 (centres undefined) | 17 | – | – | – | – | –
Cc1onc(-c2c(F)cccc2Cl)c1C(=O)Nc1sc2c(c1C#N)CCC(C(C)(C)C)C2 (centres undefined) | – | · | – | – | · | –
Cc1ccc(-c2nc(C3CCCN(S(=O)(=O)c4ccc(C(C)(C)C)cc4)C3)no2)cc1 (centres undefined) | – | – | – | – | – | –
Cc1c(Cl)cccc1NC(=O)c1cccc(OC(F)F)c1 | – | – | – | – | – | –
COc1cccc(-n2c(SCC(N)=O)nnc2-c2c[nH]c3ccccc23)c1 | – | – | – | – | – | 67.8
CCCC(c1nnnn1Cc1ccc(OC)cc1)N1CCC(C(N)=O)CC1 (centres undefined) | – | – | – | – | – | –
O=C(c1cnn2c(C(F)(F)F)cc(-c3ccco3)nc12)N1CCc2ccccc2C1 | – | – | – | – | – | –
CCOC(=O)c1c(C)n(C)c2c(C)cc(O)c(OC(=O)CC)c12 | – | – | – | – | – | –
N#CC1=C(N)OC2=C(C(=O)CCC2)C1c1ccc(OC(=O)N2CCOCC2)cc1 (centres undefined) | · | 37.6 | · | · | – | ·
Cc1ccc(C)c(N2CCN(Cc3nnnn3C3CCCCC3)CC2)c1 | – | 38 | – | – | – | –
O=C(COc1ccc(Cl)cc1)N(Cc1ccccc1)c1ccccn1 | – | 33 | – | – | – | –
C=CCn1c(-c2cccn(Cc3ccc(Cl)cc3Cl)c2=O)n[nH]c1=S | – | – | – | – | – | –
CCCCC1OC23CCCCC2C(C#N)(C(=N)O3)C1(C#N)C#N (centres undefined) | – | – | – | – | – | –
C=CCC(C#Cc1ccccc1)[N+](C)(C)CC=C (centres undefined) | – | – | – | – | – | –
CCC(=O)Oc1c(-c2ccccc2)c2nc3ccccc3nc2c2ccccc12 | – | · | – | 112[fluorescence artefact?] | · | –
CC(C)(C)NC(=O)NC(=O)CN1CCN(c2ncc(C(F)(F)F)cc2Cl)CC1 | – | 32 | – | – | – | –
Cc1ccc(NC(=O)CN2CCCN(S(=O)(=O)c3ccc(Br)s3)CC2)cc1 | – | 33 | – | – | – | –
COc1cccc(C2(O)CCN(C(=O)C3CCC3)CC2)c1 | – | – | – | – | – | –
O=C(CN1CCN(c2ncc(C(F)(F)F)cc2Cl)CC1)NCCNc1ncc(C(F)(F)F)cc1Cl | – | 85 | – | – | – | –
O=c1oc2cc(Cl)ccc2n1CSc1nc2ccccc2s1 | – | 32.1 | – | – | – | –
C=CCn1c(O)c(CN2CCOCC2)c(C)c(C#N)c1=O | – | · | – | – | · | –
Cn1c(NCCO)nc2c(c1=O)C1(CCCCC1)Cc1ccccc1-2 | – | 49.7 | – | – | – | –
Cc1cc(C)cc(OCc2nnc(SCC(=O)OC(C)C)o2)c1 | – | – | – | – | – | –
O=C(CSc1nnc(-c2cc3ccccc3cc2O)n1Cc1ccco1)c1ccc(F)cc1 | – | 80 | – | – | – | –
Cc1ccc2nc(N3CCN(Cc4nnnn4C4CCCC4)CC3)c(C#N)cc2c1 | – | · | – | – | · | –
